Among the data in ChEMBL document CHEMBL4513216, “Probing the Open Global Health Chemical Diversity Library for Multistage-Active Starting Points for Next-Generation Antimalarials” (ACS Infect Dis, 2020) are cytotoxicity values, retold here.

Each structure is given as a SMILES string.

A short description of the data set: Toxicity liver stage against HepG2, at 10uM. Type of data set: cell-based. Also noted: test concentration 10 uM, cell line HepG2-A16-CD81EGFP. The following applies: human, HepG2-A16-CD81EGFP cells; read-out: INHIBITION
The method, boiled down: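 Uninfected HepG2-A16-CD81EGFP cells, 3 × 10^3 per well, 1536-well, plated on prespotted compound at 10 μM final, parasite-free screening media added to match infected plates; puromycin 10 μM positive, DMSO 0.5% negative; run in parallel with 48 h PbLuc assay at 37 °C, 5% CO2; viability by CellTiter-Glo luminescence, normalized to controls.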
Consider `CC(Cn1ccnc1)NCc1nncn1C1CCCCC1` (configuration not stated), for which the cytotoxicity at 10 µM is -4.54%.
Turning to `NC(=O)C1(c2cnccn2)CCCN1Cc1ccccn1` (configuration not stated), the cytotoxicity at 10 µM was -6.36%.
For `Cc1ncccc1C(=O)N1CCC2(CCc3ccccc3C(=O)N2)C1` (configuration not stated) the value was 4.28%; for `O=C(Cc1ccncc1)N1CCC2(CC1)CC(c1ccccc1)CO2` (configuration not stated), -86.1%.
For `CC(Nc1nc(-c2ccccc2)nc2c1CCNCC2)c1cccnc1` (configuration not stated), the cytotoxicity at 10 µM was -0.587%.
With `CSc1ncc(C(=O)N2CCN(c3ccccc3C)CC2C)cn1` (configuration not stated) the figure was 0.642%.
For `Nc1nc(NCCO)cc(N2CCc3c([nH]c4ccccc34)C2)n1` the value was 11.9%.
With `O=C(CN1CCCC(Cn2cncn2)C1)NCc1ccccc1F` (configuration not stated) the figure was -4.65%; with `CSc1ncccc1C(=O)NCCC(O)c1cc(C)oc1C` (configuration not stated), 1.95%; with `Cn1cnnc1C1CCCN(C(=O)COCc2ccccc2)C1` (configuration not stated), -18.1%.
`COC1CCN(c2ccc(F)cc2CN(C)C(=O)c2cc[nH]n2)CC1`: the cytotoxicity at 10 µM was -4.32%.
With `CC(=O)N1CC(C(=O)N2CCCC(Cn3ccnc3C)C2)C1` (configuration not stated) the figure was 1.27%.
With `O=C(NCc1cc[nH]n1)N1CCN(c2ncccn2)CC1` the figure was -3.29%; with `Cc1nccn1C1CCCN(C(=O)CCNc2ncccn2)C1` (configuration not stated), -13.7%; with `CCN1CCN2CCCN(S(=O)(=O)c3cccc(F)c3)C2C1=O` (configuration not stated), 5.18%.
With `CCOCCN1CCN(CCOC)CC1C` (configuration not stated) the figure was -4.2%; with `Cc1cc(CNC(=O)Nc2ccc(C(=O)NC3CC3)cc2)no1`, -0.396%.
In the case of `CCOCCOC(C)C(=O)Nc1ccc2ccn(CC(=O)NC)c2c1` (configuration not stated), the cytotoxicity at 10 µM stood at 2.3%.
Regarding `Cc1cnn(CCNCc2ccc(OCc3ccncc3)cc2)c1`, the cytotoxicity at 10 µM was -2.99%.
With `CCOc1cc(C)nc(N2CCN(C(=O)c3cscn3)CC2)n1` the figure was -7.54%.
For `Cc1csc2ncnc(N3CCC(Cn4cc(C(C)(C)O)nn4)CC3)c12` the value was 49.2%; for `Cc1nccn1C1CCCN(C(=O)Cn2ccc(=O)n(C)c2=O)C1` (configuration not stated), -5.17%.
For `COc1ccccc1OC1CN(C(=O)Cc2c(C)nc(C)[nH]c2=O)C1` the value was -2.9%.
`O=C(C1CCOCC1)N1CC[C@@](O)(c2ccccc2)[C@H]2CCCC[C@@H]21`: the cytotoxicity at 10 µM was -8.35%.
For `Cc1nn(C)c(=O)c2nn(-c3cccc(Cl)c3)c(C)c12` the value was 3.79%.
For `COCCN1C(=O)CC[C@@H]2[C@H]1CCN2S(=O)(=O)c1cccs1` the value was -87.2%.
With `COc1c(CNC2CCN(CC(=O)NC3CC3)CC2)c(C)nn1C`, the cytotoxicity at 10 µM was determined as 7.76%.
With `O=S(=O)(NC1CCCCC12OCCO2)c1cc(F)cc(F)c1` (configuration not stated) the figure was -3.55%.
With `CCc1noc(C(C)N(C)CC(=O)Nc2cccc(C)n2)n1` (configuration not stated) the figure was 0.407%; with `NC(=O)NC1CCN(Cc2ccccc2OCC(F)(F)F)CC1`, 0.451%.
With `CCc1noc(CN(CC(=O)N2CCCCC2)c2ccc(C)cc2)n1`, the cytotoxicity at 10 µM is -3.24%.
With `Cc1occc1C(=O)Nc1cccc(C(=O)OCC2CCCN2)c1` (configuration not stated) the figure was -2.09%; with `CN1CCCN(C(=O)c2csc3nc(-c4ccc(Cl)cc4)cn23)CC1`, 2.14%; with `Cn1ncc2c(=O)[nH]c(CN3CCCc4cc(F)cc(F)c43)nc21`, -1.76%.
With `CCc1csc(C2CCCN(C(=O)c3c[nH]c(C)n3)C2)n1` (configuration not stated) the figure was -9.03%; with `Cc1ccnc(C(=O)N2C[C@@H]3CN(S(C)(=O)=O)CCO[C@@H]3C2)c1`, -3.92%; with `CCC(Nc1cccc(OC)c1)C(=O)NCc1nc(C)cc(=O)[nH]1` (configuration not stated), 4.91%.
With `COc1cc(C(=O)NCC2(N(C)C)CCN(C)CC2)c2ccccc2n1` the figure was -0.356%; with `Cc1ncc(CN(C)C2CCCN(CCc3ccccc3)C2)n1C` (configuration not stated), -4.17%.
For `COCC1COCCC12CCN(C(=O)CC1Cc3ccccc3C1)CC2` (configuration not stated), the cytotoxicity at 10 µM came out at 4.03%.
For `Cc1ccc(-c2nc(CC(=O)NCC3CCOC3)cs2)o1` (configuration not stated) the value was -43%.
With `O=C(c1cccn1Cc1cccs1)N1CCSCC1` the figure was 4.14%; with `FC(F)(F)c1cc(C2CCCN(Cc3cccnc3)C2)n[nH]1` (configuration not stated), -45.7%.
For `CC(O)CCN(C)S(=O)(=O)Cc1ccc(Cl)c(Cl)c1` (configuration not stated) the value was 3.92%.
For the compound `Cc1nc(N2CCN(C)CC2)ncc1C(=O)N1CCCCCC1`, the cytotoxicity at 10 µM was -3.48%.
For `CN1CCOC(CNCc2cnc(C(C)(C)C)s2)C1` (configuration not stated) the value was -2.87%; for `Cc1n[nH]cc1CNCC1(c2ccc3c(c2)OCO3)CCOCC1`, 7.73%.
`Cc1nc(C2CCCCC2)sc1C(=O)O`: the cytotoxicity at 10 µM is 15%.
For `CCOc1ccc(N(CCC#N)C(=O)c2ccnc(SC)c2)cc1`, the cytotoxicity at 10 µM was -2.6%.
For `Cc1nc(CN2CCCC(CCc3ccccc3F)C2)c[nH]1` (configuration not stated) the value was -6.55%; for `O=C(Nc1ccccc1)N1C2CCC(O)(CC2)C1CO` (configuration not stated), -5.2%; for `CCc1nc(CNCC2(C(N)=O)CCOCC2)cs1`, -3.97%.
For `CN(C)c1cccc(C(=O)Nc2ccn(CCc3ccncc3)n2)c1` the value was 0.209%; for `Cc1nc(C(C)C)sc1C(=O)NCCSc1nccn1C`, -1.7%; for `CNC(=O)c1cccc(CN2CCC(N(C)Cc3noc(C)n3)C2)c1` (configuration not stated), 4.37%.
With `CC(C)[C@H]1CN(CC2CCC2)C[C@@H]1NC(=O)c1ccc(=O)[nH]c1`, the cytotoxicity at 10 µM was -7.85%.
`CC(C)N(C)S(=O)(=O)N(C)Cc1ccc2c(c1)OCO2`: the cytotoxicity at 10 µM is -0.0868%.
With `O=C(NCCN1CCCCCC1=O)c1ccc(=O)[nH]n1` the figure was -19.3%.
For `Cc1ccc(CN2CCC3(CC2)CCN(C(=O)c2cccn2C)C3)cc1` the value was -2.6%; for `COCCNC(=O)C1CN(C(N)=O)Cc2ccnn2C1` (configuration not stated), 0.0039%; for `Cc1cnn(CC2CCCCN2Cc2nnc(C3CC3)n2C)c1` (configuration not stated), 2.36%.
With `NC(=O)c1cccc(OCCC(=O)NC2CCc3c(F)cccc32)c1` (configuration not stated) the figure was 9.86%; with `CCOC(=O)N1CCN(C(=O)c2sc(-c3ccc(F)cc3)nc2C)CC1`, 10.7%; with `Cc1ncnc2c1CCN(CC(=O)N(C)C)CC2`, -101%.
Take `CCOCCCNCc1cc2c(C)cc(C)cc2n2c(=O)n(C)nc12`: the cytotoxicity at 10 µM was -4%.
Regarding `O=C(NCCCN1CCOCC1)c1nc(-c2ccc3cc[nH]c3c2)no1`, the cytotoxicity at 10 µM was -0.663%.
For the compound `COC(=O)C(c1cc(F)ccc1F)N(C)C(=O)c1cnc(C)cn1` (configuration not stated), the cytotoxicity at 10 µM worked out at 0.111%.
For `COc1ccc(F)cc1C(=O)N1CC(c2ccncc2)C1`, the cytotoxicity at 10 µM was -4.93%.
On to `CNS(=O)(=O)CC(=O)NC(C)Cc1ccccc1Br` (configuration not stated), for which the cytotoxicity at 10 µM is 13.7%.
With `O=C(CCc1cccs1)N1CCCC1c1noc(C2CC2)n1` (configuration not stated) the figure was -4.87%; with `Cc1ccc(O)c(CN2CCCCC2CCN2CCOCC2)c1` (configuration not stated), 4.25%; with `Cc1cc(C)nc(NCc2nnc3n2CCCCC3)n1`, -10.6%.
